{
  "source": "ChEMBL document CHEMBL2390881",
  "about": "“Identification of M. tuberculosis thioredoxin reductase inhibitors based on high-throughput docking using constraints” (J Med Chem, 2013)",
  "key": {"[1]": {"molecular_target": "T1, Thioredoxin reductase (Mycobacterium tuberculosis) (UniProt P9WHH1)", "T1 sequence (whole entry)": "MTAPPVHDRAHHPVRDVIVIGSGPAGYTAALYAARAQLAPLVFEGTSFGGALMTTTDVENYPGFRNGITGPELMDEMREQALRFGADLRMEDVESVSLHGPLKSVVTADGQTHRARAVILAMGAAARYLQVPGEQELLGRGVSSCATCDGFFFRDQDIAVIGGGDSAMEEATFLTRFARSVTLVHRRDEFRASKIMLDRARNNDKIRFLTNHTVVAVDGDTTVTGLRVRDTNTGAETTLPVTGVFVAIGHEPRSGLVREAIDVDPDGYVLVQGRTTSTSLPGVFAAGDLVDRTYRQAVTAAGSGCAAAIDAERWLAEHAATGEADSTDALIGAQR", "experiment": "Inhibition of Mycobacterium tuberculosis TrxR at 5 uM after 10 mins by microplate reader analysis", "method_in_brief": "(§1)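 MtTrxR, MtTrxB and MtTPx from M. tuberculosis, expressed in E. coli. Enzyme preincubated 10 min at 25 °C with 10 μM MtTrxB, 5 μM MtTPx, 225 μM NADPH and 0.06-45 μM compound in 50 mM HEPES pH 7.4, 1 mM EDTA. Started with 73 μM t-butylhydroperoxide. Initial NADPH oxidation rate read at 340 nm, 25 °C. Triplicates, outliers removed. IC50 by four-parameter fit, mean of ≥3 assays.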"}, "[2]": {"molecular_target": "T1, Thioredoxin reductase (Mycobacterium tuberculosis)", "experiment": "Inhibition of Mycobacterium tuberculosis TrxR at 15 uM after 10 mins by microplate reader analysis", "method_in_brief": "as §1"}, "[3]": {"molecular_target": "Thioredoxin reductase (Homo sapiens) (UniProt Q16881+Q9NNW7+Q86VQ6)", "experiment": "Inhibition of human TrxR at 100 uM by spectrophotometry", "format": "protein assay", "method_in_brief": "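Human placenta TrxR1 (2.8 nM final) with 200 μM NADPH in 100 mM potassium phosphate, 2 mM EDTA, pH 7.4. Inhibitor added up to 100 μM final, then reaction started with 3 mM DTNB. Absorbance followed at 412 nm at 25 °C against inhibitor-free control. At least three independent experiments; apparent activation scored as no inhibition.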"}, "[4]": {"molecular_target": "T1, Thioredoxin reductase (Mycobacterium tuberculosis)", "experiment": "Inhibition of Mycobacterium tuberculosis TrxR at 1.67 uM after 10 mins by microplate reader analysis", "method_in_brief": "as §1"}, "[5]": {"experiment": "Selectivity index, ratio of IC50 for human TrxR to IC50 for Mycobacterium tuberculosis TrxR", "method_in_brief": "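Estimated from HsTrxR inhibition at 100 μM (DTNB assay) and the MtTrxR IC50, assuming that ≤10% HsTrxR inhibition at 100 μM reflects an IC50 of >300 μM.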"}, "[6]": {"molecular_target": "T2, Thioredoxin reductase (Mycobacterium tuberculosis, UniProt P9WHH1)", "T2 sequence (P9WHH1 whole entry)": "T1 sequence (whole entry)", "experiment": "Inhibition of Mycobacterium tuberculosis TrxR after 10 mins by microplate reader analysis", "method_in_brief": "as §1"}, "[7]": {"molecular_target": "T1, Thioredoxin reductase (Mycobacterium tuberculosis)", "experiment": "Inhibition of Mycobacterium tuberculosis TrxR at 45 uM after 10 mins by microplate reader analysis", "method_in_brief": "as §1"}},
  "data": [
    {"smiles": "O=C(O)[C@H](Cc1cc2ccccc2[nH]1)NCc1c[nH]c2ccccc12", "values": [
      {"measurement": "inhibition", "setting": "[1]", "value": 31.7, "unit": "%"},
      {"measurement": "inhibition", "setting": "[2]", "value": 43.3, "unit": "%"},
      {"measurement": "inhibition", "setting": "[3]", "value": 10.4, "unit": "%"},
      {"measurement": "inhibition", "setting": "[4]", "value": 26.7, "unit": "%"},
      {"measurement": "Ratio IC50", "setting": "[5]", "value": "> 10"},
      {"measurement": "IC50", "setting": "[6]", "value": 30, "unit": "µM"},
      {"measurement": "inhibition", "setting": "[7]", "value": 31, "unit": "%"}
    ]},
    {"smiles": "O=C(COc1ccccc1)Nc1ccc(N2CCC(NCc3cccc(-n4cccn4)c3)CC2)cc1", "values": [
      {"measurement": "inhibition", "setting": "[1]", "value": 16.9, "unit": "%"},
      {"measurement": "inhibition", "setting": "[2]", "value": 18.2, "unit": "%"},
      {"measurement": "inhibition", "setting": "[4]", "value": 11.2, "unit": "%"},
      {"measurement": "inhibition", "setting": "[7]", "value": 22.1, "unit": "%"}
    ]},
    {"smiles": "CSCCNC1CCN(c2ccc(NC(=O)CCCCc3ccccc3)cc2)CC1", "values": [
      {"measurement": "inhibition", "setting": "[1]", "value": 29.7, "unit": "%"},
      {"measurement": "inhibition", "setting": "[2]", "value": 33.7, "unit": "%"},
      {"measurement": "inhibition", "setting": "[3]", "value": 0, "unit": "%"},
      {"measurement": "inhibition", "setting": "[4]", "value": 27, "unit": "%"},
      {"measurement": "Ratio IC50", "setting": "[5]", "value": "> 3"},
      {"measurement": "IC50", "setting": "[6]", "value": 100, "unit": "µM"},
      {"measurement": "inhibition", "setting": "[7]", "value": 28, "unit": "%"}
    ]},
    {"smiles": "Nc1ccc(N2CCCCC2)cc1", "values": [
      {"measurement": "inhibition", "setting": "[1]", "value": 17, "unit": "%"},
      {"measurement": "inhibition", "setting": "[2]", "value": 35.7, "unit": "%"},
      {"measurement": "inhibition", "setting": "[3]", "value": 0, "unit": "%"},
      {"measurement": "inhibition", "setting": "[4]", "value": 9.5, "unit": "%"},
      {"measurement": "Ratio IC50", "setting": "[5]", "value": "> 10"},
      {"measurement": "IC50", "setting": "[6]", "value": 33.4, "unit": "µM"},
      {"measurement": "inhibition", "setting": "[7]", "value": 55, "unit": "%"}
    ]},
    {"smiles": "Fc1cccc(Cl)c1CNc1ccc(N2CCCCC2)cc1", "values": [
      {"measurement": "inhibition", "setting": "[1]", "value": 41.7, "unit": "%"},
      {"measurement": "inhibition", "setting": "[2]", "value": 51.7, "unit": "%"},
      {"measurement": "inhibition", "setting": "[3]", "value": 4.6, "unit": "%"},
      {"measurement": "inhibition", "setting": "[4]", "value": 30, "unit": "%"},
      {"measurement": "Ratio IC50", "setting": "[5]", "value": "> 10"},
      {"measurement": "IC50", "setting": "[6]", "value": 15.3, "unit": "µM"},
      {"measurement": "inhibition", "setting": "[7]", "value": 58.7, "unit": "%"}
    ]},
    {"smiles": "O=C(CCCCc1ccccc1)Nc1ccc(N2CCC(NCCn3cccn3)CC2)cc1", "values": [
      {"measurement": "inhibition", "setting": "[1]", "value": 14.7, "unit": "%"},
      {"measurement": "inhibition", "setting": "[2]", "value": 17.5, "unit": "%"},
      {"measurement": "inhibition", "setting": "[4]", "value": 12.3, "unit": "%"},
      {"measurement": "inhibition", "setting": "[7]", "value": 24, "unit": "%"}
    ]},
    {"smiles": "c1ccc2sc(CNc3ccc(N4CCCCC4)cc3)nc2c1", "values": [
      {"measurement": "inhibition", "setting": "[1]", "value": 39.7, "unit": "%"},
      {"measurement": "inhibition", "setting": "[2]", "value": 44.4, "unit": "%"},
      {"measurement": "inhibition", "setting": "[3]", "value": 17.1, "unit": "%"},
      {"measurement": "inhibition", "setting": "[4]", "value": 24, "unit": "%"},
      {"measurement": "Ratio IC50", "setting": "[5]", "value": "> 10"},
      {"measurement": "IC50", "setting": "[6]", "value": 15.8, "unit": "µM"},
      {"measurement": "inhibition", "setting": "[7]", "value": 67, "unit": "%"}
    ]},
    {"smiles": "C=CCc1cccc(/C=N/NC(=O)CCC2C(=O)NN=C2C)c1O", "note": "(stereo not given)", "values": [
      {"measurement": "inhibition", "setting": "[1]", "value": 31, "unit": "%"},
      {"measurement": "inhibition", "setting": "[2]", "value": 31.7, "unit": "%"},
      {"measurement": "inhibition", "setting": "[3]", "value": 0, "unit": "%"},
      {"measurement": "inhibition", "setting": "[4]", "value": 31.7, "unit": "%"},
      {"measurement": "Ratio IC50", "setting": "[5]", "value": "> 10"},
      {"measurement": "inhibition", "setting": "[7]", "value": 26, "unit": "%"}
    ]},
    {"smiles": "COc1ccc2nc(C)cc(Nc3ccc(O)cc3)c2c1", "values": [
      {"measurement": "inhibition", "setting": "[1]", "value": 36, "unit": "%"},
      {"measurement": "inhibition", "setting": "[2]", "value": 51.6, "unit": "%"},
      {"measurement": "inhibition", "setting": "[3]", "value": 31.6, "unit": "%"},
      {"measurement": "inhibition", "setting": "[4]", "value": 25.6, "unit": "%"},
      {"measurement": "Ratio IC50", "setting": "[5]", "value": "> 8"},
      {"measurement": "IC50", "setting": "[6]", "value": 12.5, "unit": "µM"},
      {"measurement": "inhibition", "setting": "[7]", "value": 68, "unit": "%"}
    ]},
    {"smiles": "CC(c1c[nH]nc1-c1ccccc1)N1CCC(CCC(=O)Nc2ccccc2)CC1", "note": "(stereo not given)", "values": [
      {"measurement": "inhibition", "setting": "[1]", "value": 38, "unit": "%"},
      {"measurement": "inhibition", "setting": "[2]", "value": 34.3, "unit": "%"},
      {"measurement": "inhibition", "setting": "[3]", "value": 0, "unit": "%"},
      {"measurement": "inhibition", "setting": "[4]", "value": 29.7, "unit": "%"},
      {"measurement": "Ratio IC50", "setting": "[5]", "value": "> 20"},
      {"measurement": "IC50", "setting": "[6]", "value": 15, "unit": "µM"},
      {"measurement": "inhibition", "setting": "[7]", "value": 29.8, "unit": "%"}
    ]},
    {"smiles": "O=C(Nc1ccc(N2CCC(NCCOc3cccnc3)CC2)cc1)c1cnccn1", "values": [
      {"measurement": "inhibition", "setting": "[1]", "value": 12, "unit": "%"},
      {"measurement": "inhibition", "setting": "[2]", "value": 16.3, "unit": "%"},
      {"measurement": "inhibition", "setting": "[4]", "value": 5, "unit": "%"}
    ]},
    {"smiles": "NC1=C(c2nc(-c3ccccc3)cs2)C(=O)CN1c1ccc(S(N)(=O)=O)cc1", "values": [
      {"measurement": "inhibition", "setting": "[1]", "value": 9.9, "unit": "%"},
      {"measurement": "inhibition", "setting": "[2]", "value": 12.8, "unit": "%"},
      {"measurement": "inhibition", "setting": "[3]", "value": 0, "unit": "%"},
      {"measurement": "inhibition", "setting": "[4]", "value": 8.4, "unit": "%"},
      {"measurement": "Ratio IC50", "setting": "[5]", "value": "> 2"},
      {"measurement": "IC50", "setting": "[6]", "value": 200, "unit": "µM"},
      {"measurement": "inhibition", "setting": "[7]", "value": 25, "unit": "%"}
    ]},
    {"smiles": "Nc1nc(-c2cc3ccc(O)cc3oc2=O)cs1", "values": [
      {"measurement": "inhibition", "setting": "[1]", "value": 17.3, "unit": "%"},
      {"measurement": "inhibition", "setting": "[2]", "value": 19.7, "unit": "%"},
      {"measurement": "inhibition", "setting": "[3]", "value": 0, "unit": "%"},
      {"measurement": "inhibition", "setting": "[4]", "value": 10.6, "unit": "%"},
      {"measurement": "Ratio IC50", "setting": "[5]", "value": "> 3"},
      {"measurement": "IC50", "setting": "[6]", "value": 100, "unit": "µM"},
      {"measurement": "inhibition", "setting": "[7]", "value": 36.4, "unit": "%"}
    ]}
  ]
}
